PAFAH1B2 inh: PAFAH1B2 enzyme inhibitors, primary screen, biochemical, fluorescence polarization, human; Platelet-activating factor acetylhydrolase IB subunit alpha2 (Homo sapiens), P68402; AID 492953, 2010; inhibition, % at 3.39 µM; 1.2% of 340,000 active; recombinant PAFAH1B2, FP-rhodamine activity probe;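 active means inhibition above the mean of all tested compounds plus 3 SD, cut at about 24% in these data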;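 further: 0% = enzyme with DMSO and 100% = wells lacking PAFAH1B2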
ARFGAP1 inhibitor: inhibitors of rat ARFGAP1 GAP activity, primary screen, biochemical, fluorescence polarization, GDP tracer; inhibition, % at 16.5 µM; AID 651572, 2012; ADP-ribosylation factor GTPase-activating protein 1 (Rattus norvegicus), Q62848; 0.26% of 360,000 active; Arfgap1-stimulated ARF1 GTP hydrolysis, GDP FP detection;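 active means inhibition above a per-plate limit, mean inhibition of low control wells plus 3 SD, cut at about 25% in these data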;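 further: 0% = DMSO wells with enzyme and 100% = wells lacking Arfgap1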
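Material: truncated rat Arfgap1 GAP domain; Incubation: compound-enzyme preincubation 20 min, reaction 120 min, detection 60 min, 25 °C; Read-out: percent inhibition of Arfgap1-stimulated GTP hydrolysis; Technique: FP, GDP Alexa 633 tracer displaced from anti-GDP antibody, 620/688 nm; Controls: No-Arfgap1 wells (100%) versus DMSO full-reaction wells (0%); Replication: single well per compound.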
pPAFAH inh: pPAFAH enzyme inhibitors, primary screen, biochemical, fluorescence polarization, human. 1.5% of 330,000 active. inhibition, % at 3.39 µM. Platelet-activating factor acetylhydrolase (Homo sapiens), Q13093. recombinant pPAFAH, FP-rhodamine probe fluorescence polarization;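 active means inhibition above the mean inhibition across the screen plus 3 SD, cut at about 25% in these data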;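 further: inhibitors block binding of the rhodamine activity-based probe so polarization drops; 0% = enzyme with DMSO and 100% = wells lacking pPAFAH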
PAFAH2 FP inh: PAFAH2 enzyme inhibitors, primary screen, biochemical, fluorescence polarization, human; Platelet-activating factor acetylhydrolase 2, cytoplasmic (Homo sapiens), Q99487; recombinant PAFAH2, FP-rhodamine activity probe; inhibition, % at 3.39 µM; 0.99% of 340,000 active; AID 492956, 2010;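 active means inhibition above the mean over all tested compounds plus 3 SD, cut at about 30% in these data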;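 further: inhibitors block probe labeling of enzyme so polarization drops; 0% = enzyme with DMSO and 100% = wells lacking PAFAH2 protein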
ASAP1 GAP inh: inhibitors of human ASAP1 ArfGAP activity, primary screen, biochemical, fluorescence polarization; 0.19% of 360,000 active; AID 624377, 2012; Arf-GAP with SH3 domain, ANK repeat and PH domain-containing protein 1 (Homo sapiens), …; ASAP1-stimulated ARF1 GTP hydrolysis, GDP FP detection; inhibition, % at 16.5 µM; in the data active means inhibition above about 25%;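 further: 0% = vehicle with enzyme and substrate and 100% = no enzyme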
Target sequence (Q9ULH1 325-724 limits assumed): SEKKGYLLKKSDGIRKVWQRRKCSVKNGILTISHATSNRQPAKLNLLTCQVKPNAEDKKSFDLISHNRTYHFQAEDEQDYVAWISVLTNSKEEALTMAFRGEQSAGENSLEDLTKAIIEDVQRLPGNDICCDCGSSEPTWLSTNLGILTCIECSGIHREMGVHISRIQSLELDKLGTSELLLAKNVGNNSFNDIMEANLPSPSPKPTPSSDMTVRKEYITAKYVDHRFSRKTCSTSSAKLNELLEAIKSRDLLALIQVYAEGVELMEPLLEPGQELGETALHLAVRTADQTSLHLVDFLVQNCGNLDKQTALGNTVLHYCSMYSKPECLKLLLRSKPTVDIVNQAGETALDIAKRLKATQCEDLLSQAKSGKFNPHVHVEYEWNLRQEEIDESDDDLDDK
PAFAH1B3 FP inh: PAFAH1B3 enzyme inhibitors, primary screen, biochemical, fluorescence polarization, human; AID 492972, 2010; inhibition, % at 3.39 µM; recombinant PAFAH1B3, FP-rhodamine probe; Platelet-activating factor acetylhydrolase IB subunit alpha1 (Homo sapiens), Q15102; 0.28% of 340,000 active;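 active means inhibition above the screen-wide average of all tested compounds plus 3 SD, cut at about 25% in these data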;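 further: 0% = enzyme with DMSO only and 100% = wells lacking PAFAH1B3 protein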
Target sequence (Q15102 whole entry, looked up): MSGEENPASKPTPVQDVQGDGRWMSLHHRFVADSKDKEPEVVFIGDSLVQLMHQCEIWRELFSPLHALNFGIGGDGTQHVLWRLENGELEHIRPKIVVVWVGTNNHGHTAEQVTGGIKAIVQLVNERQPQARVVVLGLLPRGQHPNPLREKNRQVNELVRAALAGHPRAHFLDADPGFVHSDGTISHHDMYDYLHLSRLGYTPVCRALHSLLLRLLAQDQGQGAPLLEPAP
Numbers without * were called inactive. A selection: hits, their analogues and other compounds. The true share with any hit is near 2.7%.

What do the screens show for `COc1cccc(=O)c2c(C)n(C)c(C)c12`?
PAFAH1B2 inh: 5; ARFGAP1 inhibitor: 12; pPAFAH inh: 13; PAFAH2 FP inh: 10; ASAP1 GAP inh: -2; PAFAH1B3 FP inh: 9

Results for COc1ccc(NS(=O)(=O)c2cccc(C(=O)NN=Cc3ccc(OC)c(O)c3)c2)cc1 ?
PAFAH1B2 inh: 13; ARFGAP1 inhibitor: 1; pPAFAH inh: 32*; PAFAH2 FP inh: 2; ASAP1 GAP inh: 7; PAFAH1B3 FP inh: 15

Results for Cc1ccc(C)n1-c1cccc(C(=O)O)c1 ?
pPAFAH inh: 63*

Results for CC(C)[C@H](NC(=O)c1ccccc1Cl)C(=O)OCC(=O)N1CCCCC1 ?
PAFAH1B2 inh: -3; ARFGAP1 inhibitor: -1; pPAFAH inh: 3; PAFAH2 FP inh: -5; ASAP1 GAP inh: -6; PAFAH1B3 FP inh: -5

Results for COC(=O)c1ccc(/C(O)=C(\C#N)c2nc3ccccc3s2)cc1 ?
PAFAH1B2 inh: 23; ARFGAP1 inhibitor: -10; pPAFAH inh: 9; PAFAH2 FP inh: 8; ASAP1 GAP inh: -4; PAFAH1B3 FP inh: 4

How did S=c1[nH]nc(CSCc2ccccc2Cl)n1-c1ccccc1 do in these assays?
PAFAH1B2 inh: 6; ARFGAP1 inhibitor: -17; pPAFAH inh: 27*; PAFAH2 FP inh: -2; ASAP1 GAP inh: 0; PAFAH1B3 FP inh: -1

Results for Nc1[nH]c(C(=O)c2ccc(Cl)cc2)c(-c2ccc(Br)cc2)c1C(=O)c1c[nH]c2ccc(F)cc12 ?
ARFGAP1 inhibitor: -5; ASAP1 GAP inh: 4

Results for CCCCCNC(=O)c1[nH]c(C(F)(F)F)nc1-c1ccccc1 ?
ARFGAP1 inhibitor: 19; ASAP1 GAP inh: 2

How did COc1cc(C=O)ccc1OCCSc1ccc(Cl)cc1 do in these assays?
PAFAH1B2 inh: 56*; ARFGAP1 inhibitor: -3; pPAFAH inh: 21; PAFAH2 FP inh: 1; ASAP1 GAP inh: -8; PAFAH1B3 FP inh: 1

Results for COc1ccc2cc(C(c3nnnn3C(C)(C)C)N3CCc4ccccc4C3)c(=O)[nH]c2c1 (stereo not drawn) ?
pPAFAH inh: 34*

What do the screens show for `NS(=O)(=O)c1cccc(NC(=O)COC(=O)CCSc2ccccc2)c1`?
PAFAH1B2 inh: 15; ARFGAP1 inhibitor: 5; pPAFAH inh: 25*; PAFAH2 FP inh: -5; ASAP1 GAP inh: -11; PAFAH1B3 FP inh: -1

Results for CCN(C(=O)COc1cc(=O)n(C)c2ccccc12)c1cccc(Cl)c1 ?
PAFAH1B2 inh: 1; ARFGAP1 inhibitor: -2; pPAFAH inh: 23; PAFAH2 FP inh: 0; ASAP1 GAP inh: 0; PAFAH1B3 FP inh: -6

How did O=C(OCc1ccccc1Cl)c1cccnc1Cl do in these assays?
PAFAH1B2 inh: 4; ARFGAP1 inhibitor: -3; pPAFAH inh: 10; PAFAH2 FP inh: 0; ASAP1 GAP inh: 0; PAFAH1B3 FP inh: -1

How did Cc1coc2c1C(=O)C(=O)c1c-2ccc2c(C)cccc12 do in these assays?
PAFAH1B2 inh: 21; pPAFAH inh: 56*; PAFAH2 FP inh: 51*; PAFAH1B3 FP inh: 19

Results for COC1C(O)CCC2(CO2)C1C1(C)OC1CC=C(C)C (stereo not drawn) ?
ARFGAP1 inhibitor: -1; ASAP1 GAP inh: -8

Results for Cc1cc2c(c(=O)o1)[C@@]1(C(=O)N(C)c3ccc([N+](=O)[O-])cc31)C1=C(CCCC1=O)O2 ?
ARFGAP1 inhibitor: -4; ASAP1 GAP inh: 20

How did Cc1c(CCC(=O)O)c(=O)oc2cc(OCc3ccccc3Br)ccc12 do in these assays?
PAFAH1B2 inh: 8; ARFGAP1 inhibitor: 7; pPAFAH inh: 33*; PAFAH2 FP inh: -10; ASAP1 GAP inh: 11; PAFAH1B3 FP inh: 11

How did C[C@@H]1COc2cccc(N3CCCC3)c2S(=O)(=O)N1 do in these assays?
ARFGAP1 inhibitor: -1; ASAP1 GAP inh: 6

Results for O=C(O)c1cccc(-n2cccc2/C=C2/NC(=O)N(c3ccc(Cl)cc3)C2=O)c1 ?
PAFAH1B2 inh: 28*; ARFGAP1 inhibitor: -14; PAFAH2 FP inh: 72*; ASAP1 GAP inh: -8; PAFAH1B3 FP inh: 36*

Results for Fc1ccc2cc(-c3ccccc3F)ncc2c1 ?
PAFAH1B2 inh: -4; ARFGAP1 inhibitor: 6; pPAFAH inh: -3; PAFAH2 FP inh: 0; ASAP1 GAP inh: 9; PAFAH1B3 FP inh: 13

Results for COc1cc(/C=N/n2cnnc2)ccc1OCCOc1ccccc1 ?
PAFAH1B2 inh: 4; ARFGAP1 inhibitor: -3; pPAFAH inh: 3; PAFAH2 FP inh: -2; ASAP1 GAP inh: -13; PAFAH1B3 FP inh: 2

How did COC(=O)C1=C(C)N(C)C(=NCc2cccc(C(F)(F)F)c2)NC1c1ccccc1 (stereo not drawn) do in these assays?
ARFGAP1 inhibitor: -8; ASAP1 GAP inh: -8

Results for NC(=O)c1c(NC(=O)CSc2nnc(-c3ccco3)n2-c2ccccc2)sc2c1CCC2 ?
PAFAH1B2 inh: -3; ARFGAP1 inhibitor: -8; pPAFAH inh: 33*; PAFAH2 FP inh: 11; ASAP1 GAP inh: -6; PAFAH1B3 FP inh: -6

How did CS(=O)(=O)NCCCCNc1ccc(C(F)(F)F)cc1[N+](=O)[O-] do in these assays?
PAFAH1B2 inh: 4; ARFGAP1 inhibitor: -9; pPAFAH inh: 26*; PAFAH2 FP inh: -1; ASAP1 GAP inh: -1; PAFAH1B3 FP inh: 5

What do the screens show for `CCCCNC(=O)C[C@@H]1C[C@@]2(C(=O)OCC)CCCC=C2N(Cc2ccco2)C1=O`?
ARFGAP1 inhibitor: 2; ASAP1 GAP inh: -7

Results for CCOC(=O)C1(C)CCN1C(=O)/C=C/c1ccccc1 (stereo not drawn) ?
ARFGAP1 inhibitor: 3; ASAP1 GAP inh: -1

What do the screens show for `CCOC(=O)C1=C(C)NC2=C(C(=O)c3ccccc32)C1c1ccc(O)cc1` (stereo not drawn)?
PAFAH1B2 inh: 6; ARFGAP1 inhibitor: 16; pPAFAH inh: 32*; PAFAH2 FP inh: 16; ASAP1 GAP inh: 18; PAFAH1B3 FP inh: 13

How did CC1CCCC(NC(=O)CNC(=O)c2cccs2)C1C (stereo not drawn) do in these assays?
PAFAH1B2 inh: -1; ARFGAP1 inhibitor: 11; pPAFAH inh: 0; PAFAH2 FP inh: -2; ASAP1 GAP inh: 3; PAFAH1B3 FP inh: 10
